Common to all, as to assay type: functional
For one assay, the system named is Bacillus cereus. Description: Antibacterial activity against Bacillus cereus ATCC 10702 after 20 hrs by MTT assay. Conditions: ATCC 10702, 20 h. The essentials:
(§1)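 Twofold broth doubling-dilution in nutrient broth. Overnight 37 °C cultures diluted to about 10^5 cells/mL. Compounds from 1 mg/mL MeOH stocks were dried in the first wells, then redissolved in DMSO, broth and culture before serial dilution. Plates held 20 h at 37 °C in a moist atmosphere. 0.25% aqueous MTT was added and plates reincubated 4 h; violet turbid wells scored as living bacteria.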

The subject of assay [1] is Staphylococcus epidermidis. The assay can be described thus: Antibacterial activity against Staphylococcus epidermidis ATCC 12228 after 20 hrs by MTT assay. Conditions: ATCC 12228, 20 h. The gist of the method:
as §1

The subject of another assay is Micrococcus luteus. The assay can be described thus: Antibacterial activity against Micrococcus luteus ATCC 9341 after 20 hrs by MTT assay. Conditions: ATCC 9341, 20 h. The gist of the method:
as §1

≈ marks a conversion by molar mass, not a printed value. Where only a bound is given, the exact number is not on record here.

As for `C=C(C)[C@@H]1CC23C(=O)[C@@](C)(C[C@H]2C1(C)C)C(=O)C(C(=O)C(C)CC)=C3O` (stereo partly drawn) [LALIBINONE C], the results for the MIC (in the assay with Bacillus cereus; in assay [1]; in the assay with Micrococcus luteus) were 16 mg/L (≈ 44.6 µM), 32 mg/L (≈ 89.3 µM) and 64 mg/L (≈ 179 µM), respectively.

For `O=C(N[C@H](CO)[C@H](O)c1ccc([N+](=O)[O-])cc1)C(Cl)Cl` [CHLORAMPHENICOL], the MIC with Bacillus cereus is 2 mg/L (≈ 6.19 µM); in assay [1], 4 mg/L (≈ 12.4 µM); against Micrococcus luteus, 1 mg/L (≈ 3.09 µM).

For `CC(C)C(=O)C1=C(O)[C@]2(C)C[C@H]3C(C)(C)CCC3(C1=O)C2=O` [LALIBINONE E], the MIC in the assay with Bacillus cereus is greater than 128 mg/L; in assay [1] it was greater than 256 mg/L; against Micrococcus luteus, greater than 128 mg/L.

Turning to `C=C(C)[C@@H]1CC23C(=O)C(C(=O)C(C)C)=C(O)[C@](C)(C[C@H]2C1(C)C)C3=O` [LALIBINONE A], the minimal inhibitory concentration (MIC) (against Bacillus cereus; in assay [1]; against Micrococcus luteus) was 64 mg/L (≈ 186 µM) in each case.

On to `C=C(C)[C@H]1CC23C(=O)[C@@](C)(C[C@H]2C1(C)C)C(=O)C(C(=O)C(C)CC)=C3O` (stereo partly drawn) [LALIBINONE D], for which the figures for the MIC (against Bacillus cereus; in assay [1]; in the assay with Micrococcus luteus) were 16 mg/L (≈ 44.6 µM), 32 mg/L (≈ 89.3 µM) and 64 mg/L (≈ 179 µM), respectively.

As for `C=C(C)[C@H]1CC23C(=O)C(C(=O)C(C)C)=C(O)[C@](C)(C[C@H]2C1(C)C)C3=O` [LALIBINONE B], the MIC is 64 mg/L (≈ 186 µM) with Bacillus cereus, 128 mg/L (≈ 372 µM) in assay [1] and 64 mg/L (≈ 186 µM) against Micrococcus luteus.

(Values after ChEMBL document CHEMBL1155662, “New phloroglucinol derivatives from Hypericum papuanum” (2000).)
